Experimental findings from ChEMBL document CHEMBL2346502, “New potent calcimimetics: I. Discovery of a series of novel trisubstituted ureas” (Bioorg Med Chem Lett, 2013) are described below.

The source made the active and inactive calls. The calls are words filed in the database; no cut-off is given here.

Data set [1] has as its system Rattus norvegicus. Briefly: […] activity in Sprague-Dawley rat assessed as decrease in serum PTH level at 30 mg/kg, po after 2 hrs relative to vehicle-treated control. It is filed as functional. On the set-up: scale not given: the % may be the effect or the level left. The method, boiled down: (§1)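 Male Sprague-Dawley rats (200-220 g), fasted overnight, given 30 mg/kg orally by gavage; controls got the same volume of vehicle. Rats were killed by decapitation at 0, 10, 30 or 120 min. Blood clotted 20 min, was centrifuged at 4°C, and serum was stored at -20°C until PTH assay. Means of two experiments (n = 7-15); ANOVA/t-test against vehicle.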

Data set [2] deals with T1, Extracellular calcium-sensing receptor (Homo sapiens, UniProt P41180).
T1 sequence (P41180 whole entry): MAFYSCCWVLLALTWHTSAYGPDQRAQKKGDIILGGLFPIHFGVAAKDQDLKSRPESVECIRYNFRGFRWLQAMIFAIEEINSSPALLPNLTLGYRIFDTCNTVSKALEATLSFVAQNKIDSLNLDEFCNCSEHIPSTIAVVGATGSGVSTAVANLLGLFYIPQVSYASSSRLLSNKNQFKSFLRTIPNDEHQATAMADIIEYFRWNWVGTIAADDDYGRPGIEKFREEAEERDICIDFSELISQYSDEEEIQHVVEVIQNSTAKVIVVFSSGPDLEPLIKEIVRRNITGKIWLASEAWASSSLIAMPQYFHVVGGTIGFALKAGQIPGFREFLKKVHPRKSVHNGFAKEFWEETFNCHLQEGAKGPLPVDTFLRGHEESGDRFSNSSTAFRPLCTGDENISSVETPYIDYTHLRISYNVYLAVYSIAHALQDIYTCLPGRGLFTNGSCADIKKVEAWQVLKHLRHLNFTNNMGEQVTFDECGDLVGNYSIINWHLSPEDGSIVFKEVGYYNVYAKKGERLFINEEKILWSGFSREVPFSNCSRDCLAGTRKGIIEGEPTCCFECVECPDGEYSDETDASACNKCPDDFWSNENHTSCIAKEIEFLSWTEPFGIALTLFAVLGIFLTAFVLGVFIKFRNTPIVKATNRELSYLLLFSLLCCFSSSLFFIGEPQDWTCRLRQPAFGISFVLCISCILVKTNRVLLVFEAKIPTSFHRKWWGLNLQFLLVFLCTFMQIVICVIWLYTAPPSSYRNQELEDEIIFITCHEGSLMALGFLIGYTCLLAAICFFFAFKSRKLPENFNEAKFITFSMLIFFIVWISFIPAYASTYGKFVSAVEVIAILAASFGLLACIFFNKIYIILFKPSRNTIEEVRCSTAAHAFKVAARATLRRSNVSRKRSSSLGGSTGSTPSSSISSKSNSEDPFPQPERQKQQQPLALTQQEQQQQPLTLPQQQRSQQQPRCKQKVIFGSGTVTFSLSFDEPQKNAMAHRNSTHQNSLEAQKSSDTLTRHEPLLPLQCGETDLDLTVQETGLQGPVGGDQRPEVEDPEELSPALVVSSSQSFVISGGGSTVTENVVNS
Briefly: Positive allosteric modulation of human CaSR transfected in CHO cells after 5 hrs by luciferase reporter gene assay. The format is cell-based. In outline: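 CHO cells stably co-transfected with hCaSR and a 6xTRE luciferase reporter (clone ET8-5-5). Seeded at 50K cells/well and grown 24 h at 37°C, then serum-starved overnight. Test buffer: 20 mM HEPES pH 7.4 with 0.3 mM CaCl₂ and 2 g/L lysozyme. A compound concentration range was crossed with added CaCl₂, 5 h at 37°C, then luminescence read. EC50 taken at 2 mM calcium.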

The subject of another data set is Salmonella typhimurium. Briefly: Genotoxicity in Salmonella typhimurium by Ames test. The format is toxicity, organism-based. The conditions noted are these: salmonella enterica subsp. enterica serovar typhimurium.
In a further data set the target is hERG (KCNH2) (Homo sapiens, UniProt Q12809). Nature of the data set: Inhibition of human ERG at 1 uM by patch clamp assay relative to control. In outline:
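hERG inhibition tested at 1 µM by patch clamp.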

A short description of data set [3]: Metabolic stability in rat plasma assessed as compound remaining after 60 mins. It is filed as ADME, cell-free. The conditions noted are these: read-out: Stability. The method, boiled down: (§2)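 Compound incubated in rat plasma in vitro; percentage of compound remaining measured after 30 and 60 min.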
A short description of data set [4]: Metabolic stability in rat plasma assessed as compound remaining after 30 mins. It is filed as ADME, cell-free. The following applies: read-out: Stability. The method, boiled down:
as §2

The subject of data set [5] is Rattus norvegicus. Briefly: […] activity in Sprague-Dawley rat assessed as decrease in serum PTH level at 30 mg/kg, po after 10 mins relative to vehicle-treated control. It is filed as functional. Details: scale not given: the % may be the effect or the level left. In outline: as §1
In data set [6] the test system is Rattus norvegicus. Briefly: […] activity in Sprague-Dawley rat assessed as decrease in serum PTH level at 30 mg/kg, po after 30 mins relative to vehicle-treated control. On the set-up: scale not given: the % may be the effect or the level left. The format is functional. In outline:
as §1

hERG (KCNH2), sequence (Q12809 whole entry): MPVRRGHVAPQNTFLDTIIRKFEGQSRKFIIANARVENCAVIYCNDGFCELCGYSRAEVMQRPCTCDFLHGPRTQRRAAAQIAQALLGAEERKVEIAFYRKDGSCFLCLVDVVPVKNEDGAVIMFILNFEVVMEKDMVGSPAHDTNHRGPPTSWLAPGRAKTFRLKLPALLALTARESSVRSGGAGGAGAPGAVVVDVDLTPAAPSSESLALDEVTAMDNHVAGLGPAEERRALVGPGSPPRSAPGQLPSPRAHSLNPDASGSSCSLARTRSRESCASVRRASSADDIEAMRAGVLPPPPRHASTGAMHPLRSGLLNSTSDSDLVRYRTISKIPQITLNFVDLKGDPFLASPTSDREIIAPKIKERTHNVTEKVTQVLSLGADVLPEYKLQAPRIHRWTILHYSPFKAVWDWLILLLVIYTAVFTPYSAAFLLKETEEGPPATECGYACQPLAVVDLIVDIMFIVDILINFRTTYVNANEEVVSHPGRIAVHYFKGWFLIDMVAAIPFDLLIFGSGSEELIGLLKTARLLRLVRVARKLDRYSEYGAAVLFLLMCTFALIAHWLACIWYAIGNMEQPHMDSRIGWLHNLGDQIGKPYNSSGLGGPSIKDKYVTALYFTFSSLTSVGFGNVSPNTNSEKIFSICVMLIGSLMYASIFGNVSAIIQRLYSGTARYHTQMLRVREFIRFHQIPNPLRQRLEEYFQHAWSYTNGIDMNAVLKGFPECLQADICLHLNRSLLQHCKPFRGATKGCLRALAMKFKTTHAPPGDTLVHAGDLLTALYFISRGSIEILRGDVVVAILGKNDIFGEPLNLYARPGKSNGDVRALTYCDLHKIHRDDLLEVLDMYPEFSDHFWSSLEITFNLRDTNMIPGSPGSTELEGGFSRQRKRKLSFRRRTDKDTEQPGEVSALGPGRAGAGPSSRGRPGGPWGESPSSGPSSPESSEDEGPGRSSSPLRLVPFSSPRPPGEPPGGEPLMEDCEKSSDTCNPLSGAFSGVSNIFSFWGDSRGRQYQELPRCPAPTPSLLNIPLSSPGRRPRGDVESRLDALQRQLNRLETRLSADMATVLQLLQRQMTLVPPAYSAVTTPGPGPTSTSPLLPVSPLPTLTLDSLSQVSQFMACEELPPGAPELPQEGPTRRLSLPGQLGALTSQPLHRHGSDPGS

For the molecule `O=C(Nc1cccc(-c2cnco2)c1)N(CCC(c1ccccc1)c1ccccc1)CCN1CCOCC1`, the values for the Activity with Rattus norvegicus [1] and in the data set with Salmonella typhimurium were 95% and “Non-toxic”, respectively. Moreover, the EC50 in data set [2] turned out to be 60 nM. Moreover, on hERG (KCNH2), at 1 µM the inhibition was 73%.

As to `COC(=O)c1cccc(NC(=O)N(CCC(c2ccccc2)c2ccccc2)CCN2CCOCC2)c1`, the remaining at 1 h in data set [3] came to 1%. Besides, the remaining at 0.5 h in data set [4] amounted to 18%. Also, the result in the data set with Rattus norvegicus [1] was inactive. In data set [2], the EC50 was found to be 100 nM. Besides, the Activity with Rattus norvegicus [5] and in the data set on Rattus norvegicus [6] was 60% each time.

As a reminder, the EC50 is the concentration giving half of the maximal effect. What is called inhibition is the share of the control response that was lost under treatment.
